The target in experiment [1] is T1, Adrenergic receptor alpha-2 (Rattus norvegicus, UniProt P22086+P19328+P22909).
T1 sequence (P22086 whole entry): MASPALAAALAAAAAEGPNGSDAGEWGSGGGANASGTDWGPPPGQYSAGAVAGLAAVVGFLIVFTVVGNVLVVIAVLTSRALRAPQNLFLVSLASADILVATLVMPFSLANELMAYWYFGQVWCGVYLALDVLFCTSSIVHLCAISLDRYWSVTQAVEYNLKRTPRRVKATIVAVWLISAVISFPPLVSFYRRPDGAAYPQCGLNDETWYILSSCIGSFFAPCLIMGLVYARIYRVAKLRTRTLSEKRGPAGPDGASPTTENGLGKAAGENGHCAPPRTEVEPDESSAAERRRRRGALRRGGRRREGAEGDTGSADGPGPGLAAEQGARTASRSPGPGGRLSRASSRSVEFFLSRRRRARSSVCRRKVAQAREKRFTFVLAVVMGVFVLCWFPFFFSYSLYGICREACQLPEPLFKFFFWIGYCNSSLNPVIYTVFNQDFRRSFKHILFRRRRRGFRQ
T1 sequence (P19328 whole entry): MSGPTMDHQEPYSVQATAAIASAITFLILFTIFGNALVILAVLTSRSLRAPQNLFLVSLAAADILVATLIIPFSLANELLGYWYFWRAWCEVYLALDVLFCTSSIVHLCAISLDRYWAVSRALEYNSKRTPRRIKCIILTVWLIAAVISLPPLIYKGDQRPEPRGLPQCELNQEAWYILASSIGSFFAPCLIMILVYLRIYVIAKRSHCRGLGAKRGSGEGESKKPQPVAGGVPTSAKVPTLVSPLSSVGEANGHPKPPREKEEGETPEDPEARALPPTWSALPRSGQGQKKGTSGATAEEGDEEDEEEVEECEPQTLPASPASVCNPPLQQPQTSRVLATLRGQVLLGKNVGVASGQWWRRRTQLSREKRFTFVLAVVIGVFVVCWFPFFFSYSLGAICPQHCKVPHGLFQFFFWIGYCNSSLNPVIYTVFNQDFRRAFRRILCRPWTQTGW
T1 sequence (P22909 whole entry): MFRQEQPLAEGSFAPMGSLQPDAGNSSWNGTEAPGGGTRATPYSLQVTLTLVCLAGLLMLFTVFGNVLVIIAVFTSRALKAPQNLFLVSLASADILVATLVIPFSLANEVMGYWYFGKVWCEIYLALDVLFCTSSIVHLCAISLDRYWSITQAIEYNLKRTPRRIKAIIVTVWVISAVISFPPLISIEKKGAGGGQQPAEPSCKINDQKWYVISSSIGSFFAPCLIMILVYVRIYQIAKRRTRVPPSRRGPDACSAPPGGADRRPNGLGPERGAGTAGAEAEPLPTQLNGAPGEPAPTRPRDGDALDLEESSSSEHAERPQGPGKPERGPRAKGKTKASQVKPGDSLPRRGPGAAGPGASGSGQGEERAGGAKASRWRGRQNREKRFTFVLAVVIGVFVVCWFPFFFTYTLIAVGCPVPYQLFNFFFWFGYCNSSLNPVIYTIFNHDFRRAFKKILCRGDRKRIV
Briefly: Binding affinity to alpha-2 adrenergic receptor determined by measurement of [3H]yohimbine displacement from rat cortical membrane.

For experiment [2], the target named is T2, Adrenergic receptor alpha-1 (Rattus norvegicus, UniProt P15823+P23944+P43140).
T2 sequence (P15823 whole entry): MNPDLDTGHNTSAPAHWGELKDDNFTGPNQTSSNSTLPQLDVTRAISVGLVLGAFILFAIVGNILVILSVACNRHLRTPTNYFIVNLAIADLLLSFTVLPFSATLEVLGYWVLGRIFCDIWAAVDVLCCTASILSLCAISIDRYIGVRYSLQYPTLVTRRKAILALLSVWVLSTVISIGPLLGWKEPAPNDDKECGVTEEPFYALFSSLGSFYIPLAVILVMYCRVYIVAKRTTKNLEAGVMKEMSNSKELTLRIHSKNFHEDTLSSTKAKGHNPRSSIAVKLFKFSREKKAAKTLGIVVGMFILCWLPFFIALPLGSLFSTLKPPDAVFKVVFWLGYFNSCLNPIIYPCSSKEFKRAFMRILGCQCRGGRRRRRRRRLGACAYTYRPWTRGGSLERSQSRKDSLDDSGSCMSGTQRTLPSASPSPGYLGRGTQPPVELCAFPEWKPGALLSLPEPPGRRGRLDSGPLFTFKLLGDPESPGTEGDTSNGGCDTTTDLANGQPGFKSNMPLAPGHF
T2 sequence (P23944 whole entry): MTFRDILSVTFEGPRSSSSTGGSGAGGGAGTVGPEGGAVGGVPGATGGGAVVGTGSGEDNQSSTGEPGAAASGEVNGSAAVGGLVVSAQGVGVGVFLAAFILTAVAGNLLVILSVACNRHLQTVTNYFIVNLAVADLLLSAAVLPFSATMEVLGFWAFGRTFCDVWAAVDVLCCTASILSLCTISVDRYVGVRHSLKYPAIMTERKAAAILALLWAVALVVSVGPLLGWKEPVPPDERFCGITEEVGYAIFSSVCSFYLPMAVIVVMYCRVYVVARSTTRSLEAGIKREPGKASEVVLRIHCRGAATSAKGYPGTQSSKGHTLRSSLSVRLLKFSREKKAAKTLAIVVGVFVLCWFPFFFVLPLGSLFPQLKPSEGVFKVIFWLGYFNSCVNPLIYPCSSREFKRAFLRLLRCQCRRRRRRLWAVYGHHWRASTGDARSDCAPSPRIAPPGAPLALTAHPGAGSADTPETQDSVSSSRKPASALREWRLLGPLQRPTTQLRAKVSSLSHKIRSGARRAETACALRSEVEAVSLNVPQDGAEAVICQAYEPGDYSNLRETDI
T2 sequence (P43140 whole entry): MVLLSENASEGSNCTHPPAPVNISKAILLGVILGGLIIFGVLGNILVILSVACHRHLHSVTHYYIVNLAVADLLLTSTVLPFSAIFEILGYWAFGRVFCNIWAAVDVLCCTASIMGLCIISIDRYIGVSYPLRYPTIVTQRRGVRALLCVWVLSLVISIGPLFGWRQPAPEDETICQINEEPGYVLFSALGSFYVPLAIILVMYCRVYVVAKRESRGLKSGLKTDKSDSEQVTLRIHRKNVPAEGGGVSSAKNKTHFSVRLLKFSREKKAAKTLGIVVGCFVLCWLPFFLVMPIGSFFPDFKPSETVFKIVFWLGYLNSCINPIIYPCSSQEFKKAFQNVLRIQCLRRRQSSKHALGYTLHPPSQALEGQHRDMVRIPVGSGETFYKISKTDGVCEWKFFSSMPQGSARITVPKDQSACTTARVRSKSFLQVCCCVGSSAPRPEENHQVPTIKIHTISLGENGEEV
Briefly: Binding affinity to alpha-1 adrenergic receptor determined by measurement of [3H]prazosin displacement from rat cortical membrane. Summed up:
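Male Sprague-Dawley rat (150-200 g) cerebral cortex membranes, washed in 50 mM Tris-HCl/0.5 mM EDTA pH 7.4. 250 µg membrane protein incubated with 0.5 nM [3H]prazosin for 30 min at 25 °C in a 0.5 mL volume. Nonspecific binding defined by 10 µM phentolamine. IC50 estimated graphically; Ki calculated by Cheng-Prusoff.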

For the molecule `CS(=O)(=O)N1CCC[C@H]2CN3CCc4ccccc4[C@@H]3C[C@@H]21`, the “Log Ki” value in experiment [1] is -7.25; in experiment [2], -5.65.

`CS(=O)(=O)N1CC[C@H]2C[C@H]3c4ccccc4CCN3C[C@H]2C1`: the results for the “Log Ki” value in experiment [1] and in experiment [2] were -6.4 and -5.2, respectively.

In the case of `CS(=O)(=O)N1CCC[C@@H]2CN3CCc4c([nH]c5ccccc45)[C@@H]3C[C@@H]21`, the “Log Ki” value in experiment [1] is -7.78; in experiment [2] it was -4.8.

Regarding `COc1ccc2c(c1Br)CCN1C[C@H]3CCCN(S(C)(=O)=O)[C@@H]3C[C@@H]21`, the “Log Ki” value is -8.3 in experiment [1] and -5.35 in experiment [2].

Take `CS(=O)(=O)N1CCC[C@@H]2CN3CCc4ccc(F)cc4[C@@H]3C[C@@H]21`: the “Log Ki” value is reported as -8.04 in experiment [1] and -5.21 in experiment [2].

On to `CS(=O)(=O)N1CCC[C@@H]2CN3CCc4cc5c(cc4[C@@H]3C[C@H]21)OCO5`, for which the “Log Ki” value in experiment [1] is listed as -9.19; in experiment [2] it was -5.32.

With `COc1ccc2c(c1)CCN1C[C@H]3CCCN(S(=O)(=O)N(C)C)[C@H]3C[C@@H]21`, the “Log Ki” value in experiment [1] is -8.66; in experiment [2], -5.25.

On to `COc1cc2c(cc1Br)[C@@H]1C[C@@H]3[C@H](CCCN3S(C)(=O)=O)CN1CC2`, for which the “Log Ki” value is reported as -8.3 in experiment [1] and -5.25 in experiment [2].

Turning to `COc1ccc2c(c1)CCN1C[C@@H]3CCCN(S(C)(=O)=O)[C@H]3C[C@@H]21`, the “Log Ki” value was -7.84 in experiment [1] and -5.2 in experiment [2].

As for `CS(=O)(=O)N1CCC[C@@H]2CN3CCc4cc(O)ccc4[C@@H]3C[C@@H]21`, the figures for the “Log Ki” value in experiment [1] and in experiment [2] were -8.2 and -5.27, respectively.

As for `CCCCS(=O)(=O)N1CCC[C@H]2CN3CCc4ccccc4[C@@H]3C[C@H]21`, the “Log Ki” value in experiment [1] is -5.82; in experiment [2], -5.76.

As to `C=CS(=O)(=O)N1CCC[C@@H]2CN3CCc4cc(OC)ccc4[C@@H]3C[C@@H]21`, the “Log Ki” value in experiment [1] was -8.82; in experiment [2], -5.33.

As for `COc1ccc2c(c1)CCN1C[C@H]3CCCN(S(N)(=O)=O)[C@H]3C[C@@H]21`, the “Log Ki” value in experiment [1] is -8.43; in experiment [2] it was -4.92.

In the case of `CS(=O)(=O)N1CCC[C@@H]2CN(CCc3ccccc3)CC[C@@H]21`, the “Log Ki” value in experiment [1] is -6.12; in experiment [2], -5.51.

In the case of `CS(=O)(=O)N1CCC[C@H]2CN3CCc4ccccc4[C@@H]3C[C@H]21`, the results for the “Log Ki” value in experiment [1] and in experiment [2] were -5.96 and -5.58, respectively.

`COc1cc2c(cc1OC)[C@@H]1C[C@H]3[C@H](CCCN3S(C)(=O)=O)CN1C(C)C2` (stereo partly drawn): the “Log Ki” value was -7.08 in experiment [1] and -4.93 in experiment [2].

Consider `COc1ccc2c(c1)CCN1C[C@H]3CCCN(S(=O)(=O)NC(C)(C)C)[C@H]3C[C@@H]21`, for which the figures for the “Log Ki” value in experiment [1] and in experiment [2] were -7.78 and -5.26, respectively.

With `CN1C[C@@H]2CCCN(S(C)(=O)=O)[C@@H]2C[C@H]1c1ccc2c(c1)OCO2`, the “Log Ki” value in experiment [1] is recorded as -6.13; in experiment [2], -5.55.

With `CS(=O)(=O)N1CCC[C@H]2CN3CCc4cc5c(cc4[C@@H]3C[C@@H]21)OCO5`, the “Log Ki” value was -7.56 in experiment [1] and -5.65 in experiment [2].

For `COc1ccc2c(c1)CCN1C[C@@H]3CCCN(S(C)(=O)=O)[C@@H]3C[C@@H]21`, the “Log Ki” value is -6.88 in experiment [1] and -4.85 in experiment [2].

For the molecule `Cc1ccc2c(c1)CCN1C[C@H]3CCCN(S(C)(=O)=O)[C@H]3C[C@@H]21`, the “Log Ki” value is -9.15 in experiment [1] and -4.89 in experiment [2].

Regarding `Nc1ccc(S(=O)(=O)N2CCC[C@@H]3CN4CCc5ccccc5[C@@H]4C[C@@H]32)cc1`, the results for the “Log Ki” value in experiment [1] and in experiment [2] were -8.66 and -5.33, respectively.

On to `COc1cc2c(cc1OC)[C@@H]1C[C@H]3[C@H](CCCN3S(=O)(=O)CC(C)C)CN1CC2`, for which the “Log Ki” value is given as -8.1 in experiment [1] and -4.46 in experiment [2].

Turning to `CN(C)S(=O)(=O)N1CCC[C@@H]2CN3CCc4ccccc4[C@@H]3C[C@@H]21`, the “Log Ki” value in experiment [1] is listed as -8.74; in experiment [2] it was -6.03.

Turning to `CS(=O)(=O)N1CCC[C@H]2CN3CCc4cc5c(cc4[C@@H]3C[C@H]21)OCO5`, the “Log Ki” value was -7.24 in experiment [1] and -5.95 in experiment [2].

For the molecule `CS(=O)(=O)N1CC[C@@H]2CN3CCc4ccccc4[C@@H]3C[C@@H]2C1`, the “Log Ki” value is -7.54 in experiment [1] and -5.8 in experiment [2].

Consider `CC(C)CS(=O)(=O)N(C)[C@@H]1CCN2CCc3ccccc3[C@@H]2C1`, for which the “Log Ki” value in experiment [1] was -8.04; in experiment [2], -5.7.

Regarding `COc1ccc2c(c1)CCN1C[C@H]3CCCN(S(=O)(=O)CCl)[C@@H]3C[C@@H]21`, the “Log Ki” value is -8.95 in experiment [1] and -5.13 in experiment [2].

For the molecule `COc1ccc2c(c1)CCN1C[C@H]3CCCN(S(=O)(=O)c4cccs4)[C@@H]3C[C@@H]21`, the “Log Ki” value is reported as -8.83 in experiment [1] and -5.01 in experiment [2].

For the origin of these results see ChEMBL document CHEMBL1125249, “Structure-affinity relationships of 12-sulfonyl derivatives of 5,8,8a,9,10,11,12,12a,13,13a-decahydro-6H-isoquino[2,1-g][1 ,6] naphthyridines at alpha-adrenoceptors” (J Med Chem, 1991).
